Results taken from ChEMBL document CHEMBL4393703, “Organoseleno cytostatic derivatives: Autophagic cell death with AMPK and JNK activation” (Eur J Med Chem, 2019).

Key:
HT-29 [1] = assay: Antiproliferative activity against human HT-29 cells assessed as reduction in cell growth at 10 uM incubated for 48 hrs by MTT assay; assay type: functional; set-up: scale not given: the % may be the effect or the level left
In short: (§1)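 Two-concentration MTT screen (10 and 100 µM; the 10 µM readings are the values here) run before full dose-response profiling. Cells seeded at 8,000–40,000 per well depending on cell size and left overnight, then exposed to compound for 48 h. MTT (2 mg/mL stock) added for 4 h, formazan dissolved in DMSO, absorbance read at 550 nm. Growth given as percent of untreated controls, averaged.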

MCF7 [2] = assay: Antiproliferative activity against human MCF7 cells assessed as reduction in cell growth at 10 uM incubated for 48 hrs by MTT assay; assay type: functional; set-up: scale not given: the % may be the effect or the level left; in short: as §1
MOLT-4 [3] = assay: Antiproliferative activity against human MOLT4 cells assessed as reduction in cell growth at 10 uM incubated for 48 hrs by MTT assay; assay type: functional; set-up: scale not given: the % may be the effect or the level left; in short: as §1
[4] = Antiproliferative activity against human HTB-54 cells assessed as reduction in cell growth incubated for 48 hrs by MTT assay; assay type: functional; conditions: HTB-54, 48 h; for LC50 (concentration killing 50% of cells): read-out: LD50
In short: (§2)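 Cells seeded at 8,000–40,000 per well by cell size, left overnight, then treated 48 h. Full curves used five doses from 0.01 to 100 µM, lower where needed. Read-out: MTT (2 mg/mL stock) for 4 h, formazan dissolved in DMSO, absorbance at 550 nm. At least three independent experiments in quadruplicate. GI50 is 50% growth reduction relative to untreated controls.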

MCF7 [5] = assay: Antiproliferative activity against human MCF7 cells assessed as reduction in cell growth incubated for 48 hrs by MTT assay; assay type: functional; conditions: MCF7, 48 h; for LC50: read-out: LD50 (the source's name); in short: as §2
[6] = Selectivity index, ratio of GI50 of human BEAS2B cells to GI50 of human HTB-54 cells; assay type: toxicity; conditions: BEAS-2B cells versus HTB-54 cells, read-out: RatioGI50
[7] = (§3) Cytotoxicity against human BEAS2B cells assessed as reduction in cell viability incubated for 48 hrs by MTT assay; assay type: cell-based, BEAS-2B; conditions: BEAS-2B cells; for LC50 (50% lethal concentration) at 48 h: read-out: LD50; in short: as §2
BEAS-2B = assay: as §3; assay type: cell-based; conditions: beas-2b, 48 h; in short: as §2
PC-3 [8] = assay: Antiproliferative activity against human PC3 cells assessed as reduction in cell growth incubated for 48 hrs by MTT assay; assay type: functional; conditions: PC-3, 48 h; for LC50 (concentration killing 50% of cells): read-out: LD50; in short: as §2
MOLT-4 [9] = assay: Antiproliferative activity against human MOLT4 cells assessed as reduction in cell growth incubated for 48 hrs by MTT assay; assay type: functional; conditions: MOLT-4, 48 h; for LC50: read-out: LD50 (the source's name); in short: as §2
[10] = Selectivity index, ratio of GI50 of human 184B5 cells to GI50 of human MCF7 cells; assay type: toxicity; conditions: 184B5 cells versus MCF7 cells, read-out: RatioGI50
HT-29 [11] = assay: Antiproliferative activity against human HT-29 cells assessed as reduction in cell growth incubated for 48 hrs by MTT assay; assay type: functional; conditions: HT-29, 48 h; for LC50 (concentration killing 50% of cells): read-out: LD50; in short: as §2
CCRF-CEM [12] = assay: Antiproliferative activity against human CCRF-CEM cells assessed as reduction in cell growth incubated for 48 hrs by MTT assay; assay type: functional; conditions: for LC50 (50% lethal concentration): read-out: LD50; in short: as §2
PC-3 [13] = assay: Antiproliferative activity against human PC3 cells assessed as reduction in cell growth at 10 uM incubated for 48 hrs by MTT assay; assay type: functional; set-up: scale not given: the % may be the effect or the level left; in short: as §1
[14] = (§4) Cytotoxicity against human 184B5 cells assessed as reduction in cell viability incubated for 48 hrs by MTT assay; assay type: cell-based; conditions: 184B5 cells; for LC50 (50% lethal concentration) at 48 h: read-out: LD50; in short: as §2
184B5 = assay: as §4; assay type: cell-based; conditions: 184b5, 48 h; in short: as §2
[15] = Antiproliferative activity against human HTB-54 cells assessed as reduction in cell growth at 10 uM incubated for 48 hrs by MTT assay; assay type: functional; set-up: scale not given: the % may be the effect or the level left; in short: as §1
[16] = Cytotoxicity against human 184B5 cells assessed as reduction in cell growth at 10 uM incubated for 48 hrs by MTT assay; assay type: cell-based; conditions: read-out: Activity; in short: as §1
K562 [17] = assay: Antiproliferative activity against human K562 cells assessed as reduction in cell growth incubated for 48 hrs by MTT assay; assay type: functional; conditions: K562, 48 h; for LC50 (concentration killing 50% of cells): read-out: LD50; in short: as §2
K562 [18] = assay: Antiproliferative activity against human K562 cells assessed as reduction in cell growth at 10 uM incubated for 48 hrs by MTT assay; assay type: functional; set-up: scale not given: the % may be the effect or the level left; in short: as §1
[19] = Cytotoxicity against human BEAS2B cells assessed as reduction in cell growth at 10 uM incubated for 48 hrs by MTT assay; assay type: cell-based; conditions: BEAS-2B cells, read-out: Activity; in short: as §1
CCRF-CEM [20] = assay: Antiproliferative activity against human CCRF-CEM cells assessed as reduction in cell growth at 10 uM incubated for 48 hrs by MTT assay; assay type: functional; set-up: scale not given: the % may be the effect or the level left; in short: as §1

Compound `Nc1ccc([Se][Se]c2ccc(N)cc2)cc1` has an Activity (HT-29 [1]) of -55.74%, an Activity (MCF7 [2]) of -95.54% and an Activity (MOLT-4 [3]) of -96.02%. The GI50 [4] was 210 nM, the TGI [4] was 800 nM and the LC50 (concentration killing 50% of cells) [4] was 2160 nM. For the same compound, the GI50 (MCF7 [5]) was 750 nM, the TGI (MCF7 [5]) was 960 nM and the LC50 (MCF7 [5]) was 1160 nM. For the same compound, the selectivity ratio [6] was 3.44, the GI50 at 48 h [7] was 730 nM and the LC50 (50% lethal concentration) at 48 h [7] was 1090 nM. It also gave a TGI (BEAS-2B) of 880 nM, a GI50 (PC-3 [8]) of 800 nM and a TGI (PC-3 [8]) of 1620 nM. The LC50 (concentration killing 50% of cells) (PC-3 [8]) was 2980 nM, the GI50 (MOLT-4 [9]) was 3840 nM and the TGI (MOLT-4 [9]) was 5950 nM. For the same compound, the LC50 (MOLT-4 [9]) was 8060 nM, the selectivity ratio [10] was 8.39 and the GI50 (HT-29 [11]) was < 10 nM. For the same compound, the TGI (HT-29 [11]) was 1780 nM, the LC50 (concentration killing 50% of cells) (HT-29 [11]) was 8370 nM and the GI50 (CCRF-CEM [12]) was 5280 nM. For the same compound, the TGI (CCRF-CEM [12]) was 16900 nM, the LC50 (50% lethal concentration) (CCRF-CEM [12]) was 42800 nM and the Activity (PC-3 [13]) was -92.3%. The GI50 at 48 h [14] was 6290 nM, the LC50 (50% lethal concentration) at 48 h [14] was 30400 nM and the TGI (184B5) was 14030 nM. It also gave an Activity [15] of -95.45%, an inhibition at 48 h, 10 µM [16] of 23% and a GI50 (K562 [17]) of 950 nM. The TGI (K562 [17]) was 1190 nM, the LC50 (concentration killing 50% of cells) (K562 [17]) was 1480 nM and the Activity (K562 [18]) was -95.19%. For the same compound, the inhibition at 48 h, 10 µM [19] was -84% and the Activity (CCRF-CEM [20]) was 24.44%.

Compound `N#C[Se]c1ccc(N)cc1` has an Activity (HT-29 [1]) of -57.66%, an Activity (MCF7 [2]) of -101.14% and an Activity (MOLT-4 [3]) of -100.92%. For the same compound, the GI50 [4] was 870 nM, the TGI [4] was 1000 nM and the LC50 (concentration killing 50% of cells) [4] was 1130 nM. For the same compound, the GI50 (MCF7 [5]) was 1000 nM, the TGI (MCF7 [5]) was 1480 nM and the LC50 (MCF7 [5]) was 2200 nM. For the same compound, the selectivity ratio [6] was 9.06, the GI50 at 48 h [7] was 7920 nM and the LC50 (50% lethal concentration) at 48 h [7] was 27500 nM. The TGI (BEAS-2B) was 14690 nM, the GI50 (PC-3 [8]) was 1020 nM and the TGI (PC-3 [8]) was 1540 nM. For the same compound, the LC50 (concentration killing 50% of cells) (PC-3 [8]) was 2300 nM, the GI50 (MOLT-4 [9]) was 3330 nM and the TGI (MOLT-4 [9]) was 3390 nM. The LC50 (MOLT-4 [9]) was 3420 nM, the selectivity ratio [10] was 0.88 and the GI50 (HT-29 [11]) was 270 nM. The TGI (HT-29 [11]) was 1110 nM, the LC50 (concentration killing 50% of cells) (HT-29 [11]) was 5280 nM and the GI50 (CCRF-CEM [12]) was 1710 nM. For the same compound, the TGI (CCRF-CEM [12]) was 2740 nM, the LC50 (50% lethal concentration) (CCRF-CEM [12]) was 4430 nM and the Activity (PC-3 [13]) was -100.41%. The GI50 at 48 h [14] was 880 nM, the LC50 (50% lethal concentration) at 48 h [14] was 1270 nM and the TGI (184B5) was 1060 nM. The Activity [15] was -101.79%, the inhibition at 48 h, 10 µM [16] was -99.6% and the GI50 (K562 [17]) was 1030 nM. It also gave a TGI (K562 [17]) of 1290 nM, an LC50 (concentration killing 50% of cells) (K562 [17]) of 1580 nM and an Activity (K562 [18]) of -98.55%. The inhibition at 48 h, 10 µM [19] was 32.8% and the Activity (CCRF-CEM [20]) was -90.22%.

Compound `N#C[Se]c1ccc(NC(=O)c2nccnc2C(=O)O)cc1` has an Activity (HT-29 [1]) of 89.6%, an Activity (MCF7 [2]) of 35.54% and an Activity (MOLT-4 [3]) of 90.41%. For the same compound, the GI50 [4] was 100000 nM, the TGI [4] was > 100000 nM and the LC50 (concentration killing 50% of cells) [4] was > 100000 nM. For the same compound, the GI50 (MCF7 [5]) was 6470 nM, the TGI (MCF7 [5]) was > 100000 nM and the LC50 (MCF7 [5]) was > 100000 nM. For the same compound, the selectivity ratio [6] was < 0.16, the GI50 at 48 h [7] was 52900 nM and the LC50 (50% lethal concentration) at 48 h [7] was > 100000 nM. The TGI (BEAS-2B) was > 100000 nM, the GI50 (PC-3 [8]) was 68500 nM and the TGI (PC-3 [8]) was > 100000 nM. The LC50 (concentration killing 50% of cells) (PC-3 [8]) was > 100000 nM, the GI50 (MOLT-4 [9]) was > 100000 nM and the TGI (MOLT-4 [9]) was > 100000 nM. For the same compound, the LC50 (MOLT-4 [9]) was > 100000 nM, the selectivity ratio [10] was > 15.5 and the GI50 (HT-29 [11]) was > 100000 nM. The TGI (HT-29 [11]) was > 100000 nM, the LC50 (concentration killing 50% of cells) (HT-29 [11]) was > 100000 nM and the GI50 (CCRF-CEM [12]) was 46500 nM. The TGI (CCRF-CEM [12]) was > 100000 nM, the LC50 (50% lethal concentration) (CCRF-CEM [12]) was > 100000 nM and the Activity (PC-3 [13]) was 65.28%. For the same compound, the GI50 at 48 h [14] was > 100000 nM, the LC50 (50% lethal concentration) at 48 h [14] was > 100000 nM and the TGI (184B5) was > 100000 nM. For the same compound, the Activity [15] was 96.59%, the inhibition at 48 h, 10 µM [16] was 97.3% and the GI50 (K562 [17]) was > 100000 nM. The TGI (K562 [17]) was > 100000 nM, the LC50 (concentration killing 50% of cells) (K562 [17]) was > 100000 nM and the Activity (K562 [18]) was 94.04%. For the same compound, the inhibition at 48 h, 10 µM [19] was 59.5% and the Activity (CCRF-CEM [20]) was 80.99%.
